High-throughput results from PubChem BioAssay.
FN deposition inh: fibronectin deposition inhibition; AH1F fibroblasts, Alexa488-fibronectin deposition fluorescence, overnight; inhibition, % at 12.6 µM; 350,000 compounds, 0.086% hits;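 active = mean inhibition across replicates of 30% or more, regardless of how many single replicates reach that level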;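 note: positive control wells lacked labelled fibronectin entirely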
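Assay system: AH1F fibroblasts assembling fluorescent fibronectin matrix; Amount: 10000 AH1F cells per well; Buffer or medium: DMEM, 2% serum; Probe or stimulus: Alexa488-fibronectin, 24 nM final in well; Doses: single compound dose, delivered by pin transfer; Incubation: 1 h adhesion, overnight exposure; Measured by: fluorescence 485/525 nm; Read-out: fibronectin deposition inhibition.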
PvdQ acylase: blocks Pseudomonas aeruginosa PvdQ acylase activity. purified PvdQ acylase, fluorescence plate reader. inhibition, % at 10 µM. 340,000 compounds, 0.063% hits; in the data active = inhibition above about 30%, passing the limit was not always enough;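 note: 0% = vehicle neutral wells and 100% = reference inhibitor wells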
Ecoli rRNA inh: inhibits bacterial ribosomal RNA function over humanized ribosomes. E. coli WT GFP vs humanized-ribosome RFP mutants, fluorescence, 24 h; hits give low values; DMSO median 0, no signal -100. GFP signal change (wild-type ribosome), % (test concentration not listed). 350,000 compounds, 1.6% hits;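 active = significant combined selectivity score with lowered wild-type GFP, culture density cut under 30%, mutant RFP and density less affected; inactive = any of these conditions unmet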
PDI turbidity: PDI (human) enzyme inhibition; P07237; PDI insulin aggregation turbidity, A650, 90 min; inhibition, % at 10 µM; 350,000 compounds, 0.052% hits;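 active = mean inhibition across replicates of 30% or more, whatever share of single replicates reach that level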
HIV Env fusion: inhibitors of HIV Env-mediated cell fusion. HeLa-JRFL Env/CEM21 cell fusion, luciferase. AID 651610. inhibition, % at 12.3 µM. 360,000 compounds, 1.1% hits;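 active = mean replicate inhibition score of at least 50 and every replicate individually at or above 50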;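 note: 0% = plate neutral controls and 100% = maraviroc near 300 nM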
ERp5 inh: ERp5 (human) disulfide isomerase inhibition. Q15084. ERp5 insulin aggregation, absorbance 650 nm, 90 min. inhibition, % at 9.99 µM. 350,000 compounds, 0.05% hits. AID 651711;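 active = mean replicate inhibition above about 25%, with every replicate also reaching it, limit read from the data, passing the limit was not always enough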
Target sequence (Q15084 whole entry, looked up): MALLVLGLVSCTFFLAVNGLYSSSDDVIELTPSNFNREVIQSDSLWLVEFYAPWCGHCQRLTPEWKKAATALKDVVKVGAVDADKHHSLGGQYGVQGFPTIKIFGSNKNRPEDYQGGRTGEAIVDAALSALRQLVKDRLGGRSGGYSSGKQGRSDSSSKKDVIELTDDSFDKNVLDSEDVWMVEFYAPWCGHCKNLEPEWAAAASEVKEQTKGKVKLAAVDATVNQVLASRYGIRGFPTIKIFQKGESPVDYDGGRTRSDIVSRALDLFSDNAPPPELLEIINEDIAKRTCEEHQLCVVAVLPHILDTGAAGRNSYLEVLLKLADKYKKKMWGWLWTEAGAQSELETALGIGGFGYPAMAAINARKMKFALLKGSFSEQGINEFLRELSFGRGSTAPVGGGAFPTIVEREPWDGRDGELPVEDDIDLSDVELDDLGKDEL
* = called active by the depositor; ? = inconclusive; · = no result given; [ ] = remark or other dose. Only some compounds are listed: those with a hit (about 2.2% of all), similar ones and a draw of the others.

SMILES	FN deposition inh	PvdQ acylase	Ecoli rRNA inh	PDI turbidity	HIV Env fusion	ERp5 inh
Cc1ccc(S(=O)(=O)N[C@H]2CC[C@H](CC(=O)N3CCC(Cc4ccccc4)CC3)O[C@@H]2CO)cc1	·	·	-3	·	13[16.7 µM]	2
O=C(NCC[C@H]1CC[C@H](NC(=O)C2CCCCC2)[C@@H](CO)O1)c1cnccn1	5	·	1	·	-12[16.7 µM]	3
C[C@@H]1CCCCO[C@@H](CN(C)C(=O)Nc2ccc(C(F)(F)F)cc2)[C@H](C)CN([C@@H](C)CO)C(=O)c2cc(NC(=O)c3ccncc3)ccc2O1	8	·	-1	·	5[16.7 µM]	2
O=C(CN1CCCN(Cc2ccc(F)cc2Cl)C1=O)NC1CCCCCCC1	0	4	·	-8	72*	·
C[C@H]1CN([C@@H](C)CO)C(=O)c2cc(NC(=O)c3ccncc3)ccc2O[C@@H]1CN(C)C(=O)Nc1ccc(C(F)(F)F)cc1	11	·	2	·	-3[16.7 µM]	-1
CCCN(C(=O)CCc1cn(CCC)c2ccccc12)c1ccc(Oc2cccnc2)cc1	11	·	-13	·	70*	4
CC(C)c1cn(CC[C@@H]2CC[C@@H](NS(=O)(=O)c3ccc(Cl)cc3)[C@H](CO)O2)nn1	·	·	-1	·	-13[16.7 µM]	-1
COc1ccc(NC(C)(C)c2nnnn2-c2c(C)cccc2C)cc1	9	0	-25*	2	8	2
CC(C)(C)S(=O)(=O)/C(C#N)=N/Nc1ccc(Cl)cc1	4	5	-51	5	58*	3
COc1cc(NC(=O)Cn2nc(C(F)(F)F)c(Br)c2C)cc([N+](=O)[O-])c1	-16	11	-15*	9	19	7
O=C(Nc1cc(C(F)(F)F)ccc1F)C1Cc2c(-c3ccccc3Oc3ccccc3)ccnc2O1 (stereo unspecified)	-8	·	8	2	79*	2
CC(C)CC#Cc1cnc2c(c1)C(=O)N([C@H](C)CO)C[C@H](C)[C@H](CN(C)Cc1ccccc1C(=O)O)O2	-1	·	0	·	-5[16.7 µM]	37*
O=C1[C@H]2[C@@H](c3ccc(Cl)cc3)N3C(=O)N(c4cccc(Cl)c4)C(=O)[C@@]3(Cc3ccc(Cl)cc3)[C@H]2C(=O)N1C1CCCCC1	-3	-12	-1	-4	-1	8
O=C(c1ccccc1)N(C(=O)c1ccccc1)c1ccccc1	-4	·	8	3	-11	-5
COc1ccc(-c2noc(CCCCC(=O)N3CCN(c4cc(C)ccc4C)CC3)n2)cc1	-5	1	-7	2	68*	2
COC(=O)[C@]12C[C@H](CC(=O)N3CCCC3)C(=O)N(CCC3=CCCCC3)C1=C[C@H](C(C)(C)C)O[C@@H]2C	-13	·	-7	·	20	-2
COCCNC(=O)C[C@@H]1CC[C@@H]2[C@@H](COc3ccc(NC(=O)C4CCOCC4)cc3C(=O)N2C)O1	7	·	3	·	·	-1
COC(=O)Cc1c(O)ccn(Cc2ccc(Cl)c(Cl)c2)c1=O	5	-8	-21*	-3	12	3
CCCc1nc(SCC(=O)N2CCc3ccccc3C2)c2ccccc2n1	·	-4	-27*	-1	·	-4
O=C(O)c1cccc2c1-c1ccccc1/C2=N\Nc1ccccc1	1	-2	-39*	-2	-46	2
COc1ccc(-c2csc3nc(-c4ccc(C)cc4)oc(=O)c23)cc1OC	6	4	8	-6	5	-6
CCOC(=O)c1cc2c(s1)-c1c(C)cccc1OC2	-6	68*	5	·	-102	-3
Fc1cccc(/C=N/Nc2ccc3ccccc3n2)c1	-3	-12	-24*	-4	-161	-8
CC(C)(CC(=O)O)CC(=O)NCc1c(Cl)cccc1Sc1ccc(Cl)cc1	3	·	-40*	10	7	-1
C[C@@H]1CN([C@@H](C)CO)C(=O)Cc2cc(NC(=O)CCN3CCOCC3)ccc2O[C@@H]1CN(C)C(=O)Nc1ccc(C(F)(F)F)cc1	12	·	1	·	-12[16.7 µM]	-7
SMILES	FN deposition inh	PvdQ acylase	Ecoli rRNA inh	PDI turbidity	HIV Env fusion	ERp5 inh
Cn1ncc(Br)c1C(=O)NC1C2CC3CC(C2)CC1C3 (stereo unspecified)	8	5	-30*	4	12	-3
N#C/C(=C\c1c(F)cccc1Cl)S(=O)(=O)c1ccccn1	6	4	15	17	4	-1
CNC(=O)C[C@@H]1CC[C@@H]2[C@@H](COc3ccc(NC(=O)Nc4ccc(C)cc4)cc3C(=O)N2C)O1	-30	·	2	·	-5[16.7 µM]	-5
O=C(CN1c2ccccc2Sc2ccccc21)NNC(=S)Nc1ccc(Cl)cc1	-2	-19	-48*	-4	7	4
CCc1cc(C(=O)c2ccc(OC)cc2)c(NC(=O)CC(C)(C)CC(=O)O)s1	12	1	-28*	3	17	0
COc1ccc(-c2ccc(-c3cc(=O)oc4cc(OC)c(OC)c(OC)c34)cc2)cc1OC	-9	17	-16	6	?	2
COCC(=O)N(C)C[C@@H]1Oc2cc(C#CC(C)(C)O)ccc2S(=O)(=O)N([C@@H](C)CO)C[C@H]1C	·	·	4	·	-15[16.7 µM]	15
CNC[C@H]1Oc2ccc(NC(=O)Nc3ccc(OC)cc3)cc2CC(=O)N([C@H](C)CO)C[C@H]1C	·	·	7	·	5[16.7 µM]	2
Cc1cc(C(=O)COC(=O)Cc2n[nH]c(=O)c3ccccc23)c(C)n1-c1ccc2c(c1)OCO2	3	-12	-25*	-6	22	-2
COCCOC(=O)N1C(=O)[C@@]2(c3cc(C#CC4=CCCCC4)ccc31)[C@H](C(=O)NC[C@H](O)c1ccccc1)[C@H]1C(=O)O[C@H](c3ccccc3)[C@H](c3ccccc3)N1[C@@H]2c1ccc(O)cc1	·	·	·	·	-24[16.7 µM]	0
COc1ccc(CNCc2ccco2)cc1OCc1ccccc1	·	-4	·	-11	·	·
C[C@H](CO)N1C[C@H](C)[C@@H](CN(C)S(=O)(=O)c2ccc(F)cc2)Oc2ccc(NC(=O)c3ccncc3)cc2CC1=O	-11	·	-3	·	·	-3
O=C(C[C@H]1C[C@@H]2c3cc(NS(=O)(=O)c4ccc(F)cc4)ccc3O[C@@H]2[C@H](CO)O1)NCc1ccccc1F	-3	·	-3	·	51[16.7 µM]	1
CCCNC(=O)N1[C@H](C#N)[C@H](c2ccc(-c3ccc(C(=O)N(C)C)cc3)cc2)[C@@H]1CO	5	·	3	·	68*[16.7 µM]	-4
CCOc1cc2c3c(c1)C(C)CC(C)(C)N3C(=O)C2=O (stereo unspecified)	-10	5	·	-2	104*	·
O=C(/C=C/c1ccc(O)c(O)c1)c1ccccc1O	-8	-10	-32*	14	-132	1
Cc1nn(C)c(Cl)c1NC(=O)OCc1ccc(Cl)cc1Cl	-4	-8	·	8	73*	·
CNC[C@@H]1Oc2ccccc2CC(=O)N(C)C[C@H]1C	-5	·	2	·	·	·
O=C(OCCOc1cccc(Cl)c1)c1cc(S(=O)(=O)N2CCCCC2)ccc1N1CCOCC1	0	6	6	1	75*	-2
CCOc1ccc(NC(=S)NNC(=S)Nc2cccc(C(F)(F)F)c2)cc1	0	-8	-28*	5	-9	4
CC(C)Cn1c(N)c(C(=O)CSc2ccc3c(c2)OCCO3)c(=O)n(C)c1=O	-18	4	·	-7	98*	·
C[C@@H]1CN([C@H](C)CO)C(=O)c2cc(NC(=O)Nc3ccc(F)cc3)ccc2O[C@H]1CN(C)Cc1ccc(-c2ccccc2)cc1	-6	·	-5	·	-15[16.7 µM]	51*
